Assay results from ChEMBL document CHEMBL1155465, “"Viologen" dendrimers as antiviral agents: the effect of charge number and distance” (J Med Chem, 2010).
≈ marks a conversion by molar mass, not a printed value. Calls of active or inactive are those of the source. No cut-off for these calls is given here.

Legend:
[1] = tested on: Human immunodeficiency virus 1; assay: Antiviral activity against HIV1 NL4-3 pseudotyped with VSV-G envelope infected in human C8166 cells assessed as inhibition of GFP expression after 48 hrs by flow cytometry; format: functional, organism-based
In short: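 VSV-G-pseudotyped (env-deficient) GFP-encoding NL4.3 taken from transfection supernatant at 60 h and clarified at 450g for 10 min. Used to infect 3 × 10⁴ C8166 cells (RPMI 1640, 10% FCS) with graded compound concentrations. GFP expression read by flow cytometry 48 h post-infection, with the no-compound infection control set as 100%.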

[2] = Selectivity index, ratio of CC50 for human Jurkat A72 cells to EC50 for HIV1 3B; format: toxicity, cell-based
In short: (§1)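 Acutely infected A72 Jurkat cells. EC50 (μg/mL) is the concentration giving 50% inhibition of GFP expression relative to drug-free infection. CC50 is 50% reduction in cell viability. SI = CC50/EC50. Mean ± SD of ≥2 experiments.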

[3] = tested on: Human immunodeficiency virus 1; assay: Antiviral activity against HIV1 3B infected in human A72 Jurkat cells assessed as inhibition of GFP expression after 48 hrs by flow cytometry; format: functional, organism-based; conditions: Human immunodeficiency virus 1, 3B; in short: as §1
[4] = tested on: Human immunodeficiency virus 1; assay: Antiviral activity against HIV1 3B infected in human MT4 cells assessed as time-of-addition prolongation at 2 ug/ml after 31 hrs post infection by ELISA; format: functional
In short: (§2)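 Time-of-addition: MT-4 cells infected with HIV-1 IIIB at moi 0.5 for a 1 h adsorption, then plated at 45000 cells/well at 37 °C. Compound added at 0, 1, 2, 3, 4, 5, 6, 7, 8, 24 or 25 h post-infection. Supernatant p24 antigen measured by ELISA at 31 h post-infection.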

[5] = tested on: Human immunodeficiency virus; assay: Antiviral activity against HIV S056 infected in human A72 Jurkat cells assessed as inhibition of GFP expression after 48 hrs by flow cytometry; format: functional, organism-based; conditions: Human immunodeficiency virus 1, S056, Jurkat; in short: as §1
[6] = tested on: Human immunodeficiency virus; assay: Antiviral activity against HIV S067 infected in human A72 Jurkat cells assessed as inhibition of GFP expression after 48 hrs by flow cytometry; format: functional, organism-based; conditions: Human immunodeficiency virus 1, S067, Jurkat; in short: as §1
[7] = tested on: Human immunodeficiency virus; assay: Antiviral activity against AZT-resistant HIV infected in human A72 Jurkat cells assessed as inhibition of GFP expression after 48 hrs by flow cytometry; format: functional, organism-based; conditions: Human immunodeficiency virus 1, Jurkat; in short: as §1
[8] = tested on: Human immunodeficiency virus 2; assay: Antiviral activity against HIV2 ROD infected in human A72 Jurkat cells assessed as inhibition of GFP expression after 48 hrs by flow cytometry; format: functional, organism-based; conditions: Human immunodeficiency virus 2, ISOLATE ROD; in short: as §1
[9] = Cytotoxicity against human Jurkat A72 cells by MTT assay; format: cell-based; in short: as §1
[10] = tested on: Human immunodeficiency virus; assay: Antiviral activity against HIV S07 infected in human A72 Jurkat cells assessed as inhibition of GFP expression after 48 hrs by flow cytometry; format: functional, organism-based; conditions: Human immunodeficiency virus 1, S07, Jurkat; in short: as §1
[11] = tested on: Human immunodeficiency virus 1; assay: Antiviral activity against HIV1 NL4-3 infected in human A72 Jurkat cells assessed as inhibition of GFP expression after 48 hrs by flow cytometry; format: functional, organism-based; conditions: Human immunodeficiency virus 1, NL4-3, Jurkat; in short: as §1
[12] = tested on: Human immunodeficiency virus 1; assay: Antiviral activity against HIV1 3B infected in human MT4 cells assessed as time-of-addition prolongation at 0.5 ug/ml after 31 hrs post infection by ELISA; format: functional; in short: as §2
[13] = Cytotoxicity against human E6SM cells by MTT assay; format: cell-based
[14] = tested on: Human alphaherpesvirus 1; assay: Antiviral activity against TK-deficient acyclovir-resistant HSV1 KOS infected in human E6SM cell assessed as inhibition of virus-induced cytopathicity; format: functional, organism-based; conditions: Human alphaherpesvirus 1, KOS
[15] = tested on: Human immunodeficiency virus 1; assay: Antiviral activity against HIV1 3B infected in human PBMC assessed as inhibition of viral p24 antigen production by ELISA; format: functional, organism-based; conditions: Human immunodeficiency virus 1, 3B
In short: (§3)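 PBMCs infected with HIV-1 IIIB and cultured with a range of compound concentrations. EC50 is 50% inhibition of supernatant p24 core antigen (ELISA) relative to drug-free culture. CC50 is 50% reduction in cell viability. SI = CC50/EC50. Mean ± SD of ≥2 experiments.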

[16] = Selectivity index, ratio of CC50 for human PBMC to EC50 for HIV1 3B; in short: as §3
[17] = Cytotoxicity against human PBMC after 5 days by MTT assay; format: cell-based; in short: as §3
[18] = Cytotoxicity against human HeLa cells by MTT assay; format: cell-based
[19] = tested on: Human alphaherpesvirus 1; assay: Antiviral activity against HSV1 KOS infected in human E6SM cell assessed as inhibition of virus-induced cytopathicity; format: functional, organism-based; conditions: Human alphaherpesvirus 1, KOS
[20] = tested on: Human alphaherpesvirus 2; assay: Antiviral activity against HSV2 G infected in human E6SM cell assessed as inhibition of virus-induced cytopathicity; format: functional, organism-based; conditions: Human alphaherpesvirus 2, strain G
[21] = tested on: Human immunodeficiency virus; assay: Antiviral activity against HIV SO6141 infected in human MT4 cells after 5 days by MTT assay; format: functional, organism-based; conditions: Human immunodeficiency virus 1, SO6141, MT4, 120 h
In short: (§4)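 MT-4 cells in RPMI 1640 with 10% heat-inactivated FCS, 2 mM L-glutamine, 0.1% bicarbonate and gentamicin, seeded at 6 × 10⁵ cells/mL final with virus or mock infection. Viability read by MTT after 5 days at 540 and 690 nm, using the median OD of three wells. CC50 is 50% loss of mock-infected OD540. EC50 is 50% inhibition of virus-induced CPE. SI = CC50/EC50. Mean ± SD of ≥2 experiments.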

[22] = tested on: Human respirovirus 3; assay: Antiviral activity against Parainfluenza virus 3 infected in african green monkey Vero cells assessed as inhibition of virus-induced cytopathicity; format: functional, organism-based; conditions: Human respirovirus 3, Vero
[23] = tested on: Punta Toro virus; assay: Antiviral activity against Punta Toro virus infected in african green monkey Vero cells assessed as inhibition of virus-induced cytopathicity; format: functional, organism-based
[24] = tested on: Simian immunodeficiency virus; assay: Antiviral activity against SIV MAC251 infected in human MT4 cells after 5 days by MTT assay; format: functional, organism-based; conditions: MAC251, MT4, 120 h; in short: as §4
[25] = tested on: Vaccinia virus; assay: Antiviral activity against Vaccina virus infected in human E6SM cell assessed as inhibition of virus-induced cytopathicity; format: functional, organism-based; conditions: Orthopoxvirus vaccinia
[26] = tested on: Vesicular stomatitis virus; assay: Antiviral activity against VSV infected in human E6SM cell assessed as inhibition of virus-induced cytopathicity; format: functional, organism-based
[27] = tested on: Reovirus sp.; assay: Antiviral activity against Reovirus infected in african green monkey Vero cells assessed as inhibition of virus-induced cytopathicity; format: functional, organism-based
[28] = tested on: Human immunodeficiency virus 1; assay: Antiviral activity against HIV1 3B infected in human MT4 cells after 5 days by MTT assay; format: functional, organism-based; conditions: Human immunodeficiency virus 1, 3B, MT4, 120 h; in short: as §4
[29] = tested on: Human immunodeficiency virus 2; assay: Antiviral activity against HIV2 ROD infected in human MT4 cells after 5 days by MTT assay; format: functional, organism-based; conditions: Human immunodeficiency virus 2, ISOLATE ROD, MT4, 120 h; in short: as §4
[30] = Cytotoxicity against african green monkey Vero cells by MTT assay; format: cell-based; conditions: chlorocebus sabaeus
[31] = Cytotoxicity against human MT4 cells after 5 days by MTT assay; format: cell-based; in short: as §4
[32] = tested on: Human immunodeficiency virus 1; assay: Antiviral activity against HIV1 3B infected in human MT4 cells assessed as time-of-addition prolongation at 100 ug/ml after 31 hrs post infection by ELISA; format: functional; in short: as §2
[33] = tested on: Respiratory syncytial virus; assay: Antiviral activity against RSV infected in human HeLa cell assessed as inhibition of virus-induced cytopathicity; format: functional, organism-based
[34] = tested on: Vesicular stomatitis virus; assay: Antiviral activity against VSV infected in human HeLa cell assessed as inhibition of virus-induced cytopathicity; format: functional, organism-based
[35] = Selectivity index, ratio of CC50 for human MT4 cells to EC50 for HIV1 3B; format: toxicity, cell-based; conditions: read-out: Ratio CC50/EC50; in short: as §4
[36] = tested on: Sindbis virus; assay: Antiviral activity against Sindbis virus infected in african green monkey Vero cells assessed as inhibition of virus-induced cytopathicity; format: functional, organism-based

For `c1cc(CN2CCCNCCNCCCNCC2)ccc1CN1CCCNCCNCCCNCC1`, the inhibition [1] was “inactive”.

For `Cc1ccnc2c1NC(=O)c1cccnc1N2C1CC1` [NEVIRAPINE], the selectivity ratio [2] was over 250, the EC50 [3] was 0.008 µg/mL (≈ 0.03 µM) and the Time [4] was 10 h. It also gave an EC50 [5] of under 0.2 µg/mL, an EC50 [6] of 0.016 µg/mL (≈ 0.0601 µM) and an EC50 [7] of 0.005 µg/mL (≈ 0.0188 µM). It also gave an EC50 [8] of over 2 µg/mL, a CC50 [9] of over 2 µg/mL and an EC50 [10] of 0.012 µg/mL (≈ 0.0451 µM). For the same molecule, the EC50 [11] was 0.008 µg/mL (≈ 0.03 µM).

With `Cc1cn([C@H]2C[C@H](N=[N+]=[N-])[C@@H](CO)O2)c(=O)[nH]c1=O` [ZIDOVUDINE] the Time [12] was 5 h.

For `CC[n+]1ccc(-c2cc[n+](Cc3cc(Cc4ccc(-c5cc[n+](Cc6cc(C[n+]7ccc(-c8cc[n+](Cc9cc(C[n+]%10ccc(-c%11cc[n+](CC)cc%11)cc%10)cc(C[n+]%10ccc(-c%11cc[n+](CC)cc%11)cc%10)c9)cc8)cc7)cc(C[n+]7ccc(-c8cc[n+](Cc9cc(C[n+]%10ccc(-c%11cc[n+](CC)cc%11)cc%10)cc(C[n+]%10ccc(-c%11cc[n+](CC)cc%11)cc%10)c9)cc8)cc7)c6)cc5)cc4)cc(C[n+]4ccc(-c5cc[n+](CC)cc5)cc4)c3)cc2)cc1.F[P-](F)(F)(F)(F)F.F[P-](F)(F)(F)(F)F.F[P-](F)(F)(F)(F)F.F[P-](F)(F)(F)(F)F.F[P-](F)(F)(F)(F)F.F[P-](F)(F)(F)(F)F.F[P-](F)(F)(F)(F)F.F[P-](F)(F)(F)(F)F.F[P-](F)(F)(F)(F)F.F[P-](F)(F)(F)(F)F.F[P-](F)(F)(F)(F)F.F[P-](F)(F)(F)(F)F.F[P-](F)(F)(F)(F)F.F[P-](F)(F)(F)(F)F.F[P-](F)(F)(F)(F)F.F[P-](F)(F)(F)(F)F.F[P-](F)(F)(F)(F)F`, the MCC [13] was over 50 µg/mL, the EC50 [14] was 10 µg/mL and the EC50 [15] was 1.62 µg/mL. The selectivity ratio ([2]; read-out: Ratio CC50/EC50) was 149, the “Ratio CC50/EC50” value [16] was 2.5 and the EC50 [3] was 0.685 µg/mL. The CC50 at 120 h [17] was 4.04 µg/mL, the MCC [18] was over 50 µg/mL and the EC50 [19] was 2 µg/mL. The EC50 [20] was 10 µg/mL, the EC50 [21] was at least 1550 nM and the EC50 [22] was over 50 µg/mL. It also gave an EC50 [23] of over 50 µg/mL, an EC50 [5] of under 2 µg/mL and an EC50 [6] of under 0.2 µg/mL. The EC50 [24] was 460 nM, the EC50 [25] was over 50 µg/mL and the EC50 [7] was 5.9 µg/mL. The EC50 [8] was 21.5 µg/mL, the EC50 [26] was over 50 µg/mL and the EC50 [27] was over 50 µg/mL. The inhibition [1] was “Dose-dependent effect”, the CC50 [9] was 102 µg/mL and the EC50 [28] was 260 nM. For the same molecule, the EC50 [29] was over 19700 nM, the MCC [30] was over 50 µg/mL and the CC50 at 120 h [31] was 19700 nM. It also gave a Time [32] of 1 h, an EC50 [33] of 50 µg/mL and an EC50 [34] of over 50 µg/mL. It also gave a selectivity ratio [35] of 75.8, an EC50 [10] of under 0.2 µg/mL and an EC50 [11] of under 0.2 µg/mL. For the same molecule, the EC50 [36] was over 50 µg/mL.
